Screens as filed in PubChem BioAssay.
TWEAK-Fn14 inh = blocks TWEAK-Fn14 interaction in a reporter cell assay; TWEAK-stimulated Fn14 reporter cells, luciferase luminescence, 8 h; inhibition, % at 10 µM; actives 2% (n = 360,000); AID 1159606; in the data active = inhibition above about 50%
LGR2 inh = blocks bursicon-induced cAMP signaling via Drosophila LGR2; HEK293 LGR2, CRE-luciferase, bursicon-stimulated, 4 h; inhibition, % at 9.99 µM; actives 0.35% (n = 380,000); AID 720647;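 active = drop in luminescence signal, shown as inhibition above about 50% in the replicate tests, limit read from the data, passing the limit was not always enough; inconclusive = probably only some replicates passing the limit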;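 also: agonist challenge used bursicon conditioned medium at about half maximal strength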
TROY signal inh = inhibitors of TROY-dependent NF-kB signaling. Q293 LMP1-TROYcd NF-kB luciferase reporter, 4 h. inhibition, % at 10 µM. actives 0.98% (n = 360,000);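 active = compounds whose plate-normalised and pattern-corrected inhibition of the luciferase reporter signal at the single screening dose is 50% or more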
Xi reactivation = reactivates the inactive X chromosome in mouse fibroblasts; XiGFP mouse fibroblasts, % GFP-positive cells imaging, 3 d; cells co-treated with 5-aza-dC sensitizer; scaled so ellipticine positive control = 100%; activation, % at 7.58 µM; actives 0.055% (n = 360,000);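 active = mean normalized replicate activation at least 10% and every replicate at or above 10%; inconclusive = only one of the two criteria met; inactive = mean below 10% and not all replicates reach 10%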
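Material: SV40-immortalized XiGFP fibroblast cells, line 68-5-11 | Buffer or medium: DMEM containing 5-aza-dC | Dosing: One concentration, pinned | Times: 3 d treatment, 15 min room-temperature fixation | Controls: Ellipticine 6 µM positive control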
FN deposit inh = fibronectin deposition inhibition; AH1F fibroblasts, Alexa488-fibronectin deposition fluorescence, overnight; inhibition, % at 12.6 µM; actives 0.086% (n = 350,000);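 active = mean inhibition across replicates of 30% or more, regardless of how many single replicates reach that level; inconclusive = mean under 30% yet at least half of replicates reach 30%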
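material = AH1F fibroblast monolayer depositing Alexa488-labelled fibronectin into matrix | amount = 10000 AH1F cells/well | buffer or medium = DMEM plus 2% serum, read in PBS | incubation = 1 h cell adhesion before compound, then overnight fibronectin incubation | detection = fluorescence at 485 nm excitation, 525 nm emission | evaluation = percent inhibition as loss of matrix-bound fibronectin fluorescence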
EWS-Fli inh = blocks EWS/Fli oncoprotein-driven transcription. A673 NR0B1-luciferase reporter, viability-normalised. inhibition, % at 12.6 µM. actives 0.67% (n = 350,000). AID 651661;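 active = mean inhibition of at least 50% after viability correction, with every replicate also passing that limit; inconclusive = mean reaches 50% but only one of two replicates passes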;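 also: firefly luciferase signal divided by Alamar Blue viability fluorescence both relative to DMSO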
Hits are given with their value; – = inactive; ? = inconclusive; · = not tested or not shown. A selection: hits, their analogues and other compounds. The true share with any hit is near 2.3%.

SMILES	TWEAK-Fn14 inh	LGR2 inh	TROY signal inh	Xi reactivation	FN deposit inh	EWS-Fli inh
COc1cccc(CNc2nc3cc(-c4ccccc4)sc3c(=O)n2C)c1	–	–	–	–	–	–
COc1ccc(NC(=O)C2CCCN2S(=O)(=O)c2ccc(Cl)cc2)cc1 (stereo unspecified)	77	–	–	–	–	–
CCCCC1Cc2[nH]c(=S)[nH]c(=O)c2C(c2ccc3ccccc3c2)O1 (stereo unspecified)	–	–	–	–	–	–
O=C(N/N=C/c1cccc(F)c1)c1c(O)c2ccccc2[nH]c1=O	58.0	–	–	–	–	·
Cc1c(/C=N/Nc2nc3ccccc3[nH]2)c2ccccc2n1C	94.0	–	55.0	–	–	–
CCOc1ccc(C(C(=O)NCC2CCCO2)N(C(=O)c2snc(C(N)=O)c2N)c2cccc(F)c2)cc1 (stereo unspecified)	–	–	–	–	–	·
CCCCCc1ccc(OCCCC[n+]2cccc(C)c2)c(CCCCC)c1	70	?	59	–	–	–
COc1ccc(CNC(=O)C[C@H]2CC[C@@H]3[C@@H](COc4ccc(NC(=O)C(C)C)cc4C(=O)N3C)O2)cc1	·	–	·	–	–	–
CC(C)c1onc(C(=O)N2CCN(C(c3ccccc3)c3ccccc3)CC2)c1[N+](=O)[O-]	–	–	–	–	–	64.3
Cc1sc(-c2ccccn2)nc1OC(=O)c1ccc(Cl)cc1	–	·	58.4	·	–	·
COc1ccc(C2=Nn3c(nnc3-c3ccccc3F)SC2)cc1OC1CCOC1 (stereo unspecified)	–	–	–	–	–	60
C=CCN1C(=O)S/C(=C/c2ccc(Sc3nc4ccccc4[nH]3)o2)C1=O	73.2	–	51.5	–	–	·
FC(F)Oc1ccc(NC(=S)NCc2ccccc2)cc1	–	·	–	–	–	–
CCNC(=O)C[C@@H]1CC[C@H]2[C@@H](COc3ccc(NC(=O)c4cc(C)on4)cc3C(=O)N2C)O1	·	–	·	–	–	–
NC1=NC[C@H](c2ccccc2)N1CCc1cc(C(F)(F)F)cc(C(F)(F)F)c1	–	–	–	–	–	61
CN(C)C(=O)[C@@]1(Cc2ccccc2)N=C(c2ccc(OCCCO)cc2)O[C@H]1c1ccccc1	·	·	·	·	·	–
CCC(=O)N1[C@@H]2c3ccc(C4=CCCC4)c(=O)n3C[C@@H]2[C@@H](CO)[C@@H]1C(=O)NCc1ccc(F)cc1	·	–	·	–	·	–
Cc1nc(-c2ccc(NC(=O)/C=C\C(=O)O)cc2)cs1	–	–	61	–	–	–
Cc1cc(Br)ccc1NC(=O)CN(C)C(=O)C1CCN(c2ncnc3sc(C)c(C)c23)CC1	59	–	–	–	–	–
O=C(C[n+]1cn(C(F)F)c2ccccc21)c1ccc(Br)cc1	86	–	–	–	–	–
Cc1ccc(N2C(=O)/C(=C/c3cccnc3)SC2=S)cc1	–	–	–	–	–	–
c1ccc(C2=NCCCO2)cc1	–	–	–	–	–	–
Cn1cnc(S(=O)(=O)N[C@@H]2CC[C@H](CC(=O)NCC3CC3)O[C@H]2CO)c1	·	–	·	–	–	–
CC(C)CC1(C(=O)NCCN2CCOCC2)C=CCN1C(=O)c1ccccc1 (stereo unspecified)	–	–	–	–	–	–
Cn1cc(/C=C/c2cc[n+](C)cc2)c2cc(Cl)ccc21	–	–	–	49	–	–
SMILES	TWEAK-Fn14 inh	LGR2 inh	TROY signal inh	Xi reactivation	FN deposit inh	EWS-Fli inh
O=C(COC(=O)COc1ccc(Br)cc1)NC1CCCCCC1	–	–	79	–	–	–
Cc1[nH]c2ccccc2c1/C=N\NC(=O)c1ccccc1Cl	–	–	–	–	–	–
CSc1ccc(-c2nc(CSCC(=O)N3CCOCC3)c(C)o2)cc1	–	–	–	·	–	·
O=C(Nc1ccccc1Cl)N1CCN(c2ccccn2)CC1	101	–	–	·	–	·
O=C(Nc1cc(Sc2ccccn2)cc([N+](=O)[O-])c1)c1ccc(Cl)cc1	65	·	–	·	·	·
CC(=O)c1c(C)[nH]c(C(=O)OCC(=O)Nc2cccc(S(=O)(=O)N3CCCC3)c2)c1C	65	–	–	–	–	·
CC(C)Cn1c(/C=N/Nc2nc3ccccc3[nH]2)nc2ccccc21	–	–	–	–	–	–
O=C(Nc1ccc(OC(F)F)c(Cl)c1)C(c1ccccc1)c1ccccc1	–	–	56.6	–	–	–
C[C@H](CO)N1C[C@H](C)[C@H](CN(C)C(=O)CN(C)C)Oc2ncc(-c3ccc(C(=O)N(C)C)cc3)cc2C1=O	·	–	·	–	·	–
CCCNC(=O)Nc1ccc2c(c1)C(=O)N(C)[C@@H]1CC[C@@H](CC(=O)OC)O[C@H]1CO2	·	–	·	–	–	–
Cc1ccccc1Oc1nc2c(C)cccn2c(=O)c1/C=C(\C#N)C(=O)Nc1c(C)n(C)n(-c2ccccc2)c1=O	52	–	–	–	–	–
CO[C@@H]1CN(C)C(=O)c2ccc(NC(=O)C3CC3)cc2OC[C@H](C)N(C(=O)c2ccccc2)C[C@H]1C	·	–	·	–	–	–
O=C(NC1CCCC1)[C@@H]1[C@@H](CO)[C@@H]2Cn3c(ccc(-c4ccccc4)c3=O)[C@H]1N2CCc1ccccc1	·	–	·	–	·	–
O=C(Cc1ccccc1)Nc1nc2ccccc2[nH]1	–	–	64	·	·	–
COc1ccc(NC(=O)Nc2ccc3c(c2)CC(=O)N([C@H](C)CO)C[C@H](C)[C@@H](CN(C)Cc2ccc(Oc4ccccc4)cc2)O3)cc1	·	–	·	–	·	–
COc1ccc(S(=O)(=O)Nc2cccc3c2O[C@H](CN(C)Cc2ccc(C(=O)Nc4ccccc4N)cc2)[C@@H](C)CN([C@@H](C)CO)C3=O)cc1	·	–	·	–	·	–
COc1ccccc1-c1csc(NC(=O)c2ccc(N3C(=O)CCC3=O)cc2)n1	51	–	–	–	–	–
CCS(=O)(=O)N1CC(=O)N2[C@@H](CO)[C@H](c3ccc(C#CC4CCCCC4)cc3)[C@@H]2C1	·	–	·	–	–	–
CC(=O)Nc1ccc(S(=O)(=O)NC(C)C(=O)NCC(c2ccco2)N2CCCCC2)cc1 (stereo unspecified)	–	–	–	–	–	–
COC(=O)c1sccc1NC(=O)Nc1ccc(C(C)=O)cc1	59	–	–	–	–	–
CC1=CC(C)(C)Nc2ccc(OC(=O)C(Cc3ccccc3)N3C(=O)c4ccccc4C3=O)cc21 (stereo unspecified)	110	·	–	·	·	·
COCC(=O)Nc1ccc2c(c1)[C@H]1C[C@@H](CC(=O)NCc3ccc(-c4ccccc4)cc3)O[C@@H](CO)[C@H]1O2	·	–	·	–	·	–
O=C(CSc1ncnc2ccccc12)c1ccc2c(c1)OCCO2	–	–	54	–	–	–
O=C1[C@@H](Oc2ccccc2)[C@@H](c2ccccc2)N1c1ccccc1	–	–	–	–	–	–
COc1ccc(NC(=O)c2cnn(-c3ccccc3)c2C)cc1	50	·	–	–	–	–
O=C(Nc1nccs1)c1sc2cc(Cl)ccc2c1Cl	102	·	–	·	–	·
